{
  "source": "paper PMC9933231",
  "about": "(ACS Omega, 2023)",
  "key": {"[1]": {"test": "Cytotoxicity assay", "type": "cell-based", "details": "human, HaCaT keratinocytes", "method_in_brief": "(§1)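 Cells were kept in RPMI 1640 with 10% FBS, penicillin and streptomycin at 37 °C in humidified 5% CO2, and subcultured every 3–4 days. They were seeded at 1 × 10^4 cells/well and left 24 h. Medium was then replaced with test samples, with doxorubicin as reference, for 24 h at 37 °C. CellTiter-Blue was added for 2 h at 37 °C, and fluorescence was read at ex 560/em 590 nm.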"}, "[2]": {"test": "Cytotoxicity assay", "type": "cell-based", "details": "human, HepG2 cells", "method_in_brief": "as §1"}},
  "data": [
    {"molecule": "COc1cccc2c1C(=O)c1c(O)c3c(c(O)c1C2=O)C[C@@](O)(C(=O)CO)C[C@@H]3O[C@H]1C[C@H](N)[C@H](O)[C@H](C)O1", "note": "[doxorubicin]", "values": [
      {"measurement": "IC50 at 24 h", "setting": "[1]", "value": "19.8 ± 0.8", "unit": "µg/mL"},
      {"measurement": "IC50 at 24 h", "setting": "[2]", "value": "11.4 ± 0.5", "unit": "µg/mL"}
    ]}
  ]
}
